MrgX1 ag: agonists of human MrgX1 receptor; Q96LB2; MrgX1-HEK293 cells, Fluo-4 calcium fluorescence, agonist mode; active compounds read high; B-score at 10 µM; actives 0.44% (n = 310,000);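 active = calcium response B-score plate-corrected fluorescence ratio at least 3 library SD, with starting fluorescence B-score inside 5 SD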
Target sequence (Q96LB2 whole entry, looked up): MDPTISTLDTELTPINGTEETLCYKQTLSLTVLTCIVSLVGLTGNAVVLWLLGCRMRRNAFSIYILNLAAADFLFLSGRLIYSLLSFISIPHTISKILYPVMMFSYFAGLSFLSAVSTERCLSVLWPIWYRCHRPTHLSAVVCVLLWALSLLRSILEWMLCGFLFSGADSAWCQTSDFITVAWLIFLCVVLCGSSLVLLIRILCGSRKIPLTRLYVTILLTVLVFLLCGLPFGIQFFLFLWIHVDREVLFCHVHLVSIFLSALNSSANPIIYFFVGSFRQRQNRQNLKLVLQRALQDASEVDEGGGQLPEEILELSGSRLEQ
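Material: MrgX1-expressing HEK293 cells / Dosing: compound as first of three additions / Incubation: overnight seeding, then 1 h dark dye loading / Signal: Fluo-4 NW calcium fluorescence / Evaluation: B-scored fluorescence response ratio / Benchmarks: positive and negative control wells on each plate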
RGS4 block: human RGS4 inhibition; P49798; HEK293 M3R/RGS4 inducible, Fluo-4 calcium flux; active compounds read high; triggered by carbachol at its EC20; B-score at 10 µM; actives 0.45% (n = 310,000);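 active = B-score, a plate-corrected calcium signal, over three deviations above library mean, with baseline fluorescence within five deviations of library mean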;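 also: RGS4 expression induced by doxycycline in cells with stable M3 receptor; B-score is computed from the integrated fluorescence ratio over baseline after carbachol; higher B-score means a larger calcium signal and so more RGS4 inhibition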
Target sequence (P49798 whole entry, looked up): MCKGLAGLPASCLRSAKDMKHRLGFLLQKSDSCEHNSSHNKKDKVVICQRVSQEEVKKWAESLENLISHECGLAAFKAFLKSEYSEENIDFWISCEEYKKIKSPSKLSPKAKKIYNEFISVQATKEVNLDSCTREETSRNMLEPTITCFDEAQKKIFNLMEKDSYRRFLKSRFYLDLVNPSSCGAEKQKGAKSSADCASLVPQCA
Cl transport mod: KCC2 (human) Cl- transport modulation; KCC2 cells, thallium flux FluoZin-2 fluorescence; actives 2.2% (n = 190,000); B-score of Tl+ flux slope (higher = more flux/activation; lower = inhibition) at 10 µM; AID 1456; Q9H2X9;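 active = thallium flux slope and its plate-corrected score both differing from the plate sample mean at a set confidence after two filtering rounds, in either direction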;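 also: slope of fluorescence scaled to starting intensity during 10 to 20 s after thallium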
MrgX1 PAM: allosterically activates human MrgX1 receptor signaling; Q96LB2; MrgX1-HEK293, Fluo-4 calcium flux, FDSS; active compounds read high; B-score at 10 µM; actives 0.63% (n = 310,000);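 active = plate-corrected calcium response at least 3 library SD above typical, normal starting fluorescence, not activating the receptor alone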;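 also: compound read alongside a low EC10 to EC30 dose of BAM8-22 agonist; peak minus trough fluorescence over baseline measured at the second addition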
MrgX1 antag: human MrgX1 receptor antagonism, primary screen; actives 1.3% (n = 310,000); AID 588676; MRGX1-HEK293 calcium flux, Fluo-4, BAM8-22 antagonism; active compounds read low; B-score at 10 µM;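 active = calcium-response B-score plate-corrected more than 3 library SD below zero, starting fluorescence within 5 deviations, no agonist response on first addition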;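 also: peak minus trough fluorescence over baseline after final BAM8-22 challenge near maximal dose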
RGS4 act: potentiators or activators of RGS4; actives 0.92% (n = 310,000); HEK293 M3R/inducible RGS4, carbachol calcium flux Fluo4; active compounds read low; B-score at 10 µM; AID 463111;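 active = B-score of the integrated calcium signal more than 4 SD below the library mean, with starting fluorescence not abnormally high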;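 also: negative B-score means reduced calcium response which marks RGS4 activation or potentiation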
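test system = M3R-expressing HEK293 line, RGS4 induced by doxycycline | probe or stimulus = carbachol at ECmax as muscarinic agonist stimulus | timing = dye loading 30 min 37 °C, buffer rest 30 min RT | signal = calcium dye Fluo4 fluorescence | evaluation = B score from integrated fluorescence ratio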
MrgX1 ant reconf: confirmation of human MrgX1 receptor antagonists. MrgX1-HEK293, BAM8-22 calcium flux, Fluo-4; active compounds read low. shares compounds with MrgX1 antag. actives 19% (n = 2,300). remaining BAM8-22 calcium response % of control (active compounds read low), % at 10 µM. AID 602420;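 active = remaining agonist calcium response no higher than 100% minus 3 SD of agonist-only control wells, with starting fluorescence near control levels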;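 also: agonist BAM8-22 given at a near maximal EC90 to ECmax level; peak minus minimum fluorescence divided by baseline after agonist addition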
HEK293 Ca flux: MrgX1 antagonist counter-screen hit in parental HEK293 cells; fluorescence ratio F(max-min)/F0 at 10 µM; actives 2% (n = 4,000); shares compounds with MrgX1 antag; Fluo-4 calcium fluorescence, FDSS;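 active = duplicate-averaged calcium fluorescence ratio at least three times the standard deviation of buffer wells, a nonspecific response in parental cells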
HEK293 Ca counter: MrgX1 allosteric activator counter-screen hit in parental HEK293 cells; shares compounds with MrgX1 antag; fluorescence ratio F(max-min)/F0 at 10 µM; AID 624114; actives 0.4% (n = 4,000); parental HEK293 calcium flux, Fluo-4 fluorescence ratio; active compounds read high;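 active = calcium fluorescence ratio, averaged over duplicates, at least 3 SD of the buffer-well ratio, meaning a nonspecific response in receptor-free cells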;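 also: untransfected parental HEK293 lacking MrgX1 used as counterscreen for MrgX1 allosteric activators; fluorescence change taken during the second addition on a kinetic imager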
HEK293 Ca cntr2: activity in parental HEK293 cells lacking MrgX1 receptor | fluorescence ratio F(max-min)/F0 at 10 µM | AID 624115 | actives 8.7% (n = 4,000) | Fluo-4 calcium fluorescence (FDSS); active compounds read high | shares compounds with MrgX1 antag;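 active = calcium fluorescence ratio at least three times the spread of buffer wells, meaning a non-specific response in parental cells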
A number is an active result; i = inactive; nt = no result shown. Sampled rows, rich in hits. Any-hit rate of the full collection: about 4.7%.

SMILES	MrgX1 ag	RGS4 block	Cl transport mod	MrgX1 PAM	MrgX1 antag	RGS4 act	MrgX1 ant reconf	HEK293 Ca flux	HEK293 Ca counter	HEK293 Ca cntr2
CC(C)NC(=O)CC1Nc2c3ccccc3nc(=S)n2C1=O (centres undefined)	i	i	i	i	-5.25	i	i	i	i	i
CCc1cc(=O)oc2c3c(cc(OCC(=O)N[C@H](C(=O)O)[C@H](C)CC)c12)OC(C)(C)CC3	i	i	nt	i	i	i	nt	nt	nt	nt
Cc1nnc2ccc(-c3ccc(NS(=O)(=O)c4ccccc4F)cc3)nn12	i	i	nt	i	i	i	nt	nt	nt	nt
CN(CCc1ccccc1)C1CCCN(C(=O)Cn2cccn2)C1 (centres undefined)	i	i	nt	i	i	i	nt	nt	nt	nt
NS(=O)(=O)c1ccc(-n2nncc2C23CC4CC(CC(C4)C2)C3)cc1	i	i	nt	i	-7.32	i	i	i	i	i
Cc1cc(C)c2nc(NC(=O)c3ccc([N+](=O)[O-])o3)sc2c1	i	i	nt	i	i	i	nt	nt	nt	nt
COc1ccc(-c2nc(N3CCC(C)CC3)[nH]c(=O)c2C#N)cc1	i	i	nt	i	-5.6	i	i	i	i	i
Cc1ccc(NC(=S)NCCc2ccc(F)cc2)c(C)c1	i	i	i	i	-6.15	i	i	i	i	i
CN(CCO)c1c2c(nc3cc(-c4cccc(F)c4)nn13)CCCC2	i	i	i	i	-9.6	i	i	i	i	i
CCOc1ccc(N(CC(=O)NC2CCCC2)S(=O)(=O)c2c(C)noc2C)cc1	i	i	i	i	-4.79	i	65.2%	i	i	i
COc1ccc(-n2nc3c(c2NC(=O)COc2cccc(OC)c2)CS(=O)(=O)C3)cc1	i	i	nt	i	-7.52	i	i	i	i	i
CCOc1ccc(C2C(C#N)=C(N)Oc3cc(O)ccc32)cc1OCC (centres undefined)	i	i	nt	i	i	i	nt	nt	nt	nt
CCN1/C(=C/c2ccc3ccccc3[n+]2CC)C=Cc2ccccc21	i	i	i	i	-13.4	-9.21	i	nt	nt	nt
COCCNC(=S)N(CCc1c(C)[nH]c2ccccc12)Cc1cccnc1	i	i	nt	i	i	i	nt	nt	nt	nt
CC(C)Oc1ccc(C(=O)NCc2ccco2)cc1	i	i	i	i	-5.9	i	i	i	i	i
Cc1cc(C)cc(C(=O)NCC(=O)OCC(=O)N(C)c2ccccc2)c1	i	i	i	i	-5.14	i	i	i	i	i
O=C(Nc1cccnc1)c1cccc(S(=O)(=O)N2CCCCC2)c1	i	i	i	i	-6.4	i	i	i	i	i
Cc1cccc([C@@H]2[C@@H]3C(=O)N(Cc4ccccc4)C(=O)[C@@H]3[C@]3(Cc4ccccc4)C(=O)N(c4ccccc4)C(=O)N23)c1	i	i	nt	i	i	i	nt	nt	nt	nt
Nc1ccc(Br)c2cccnc12	i	i	i	i	i	i	nt	nt	nt	nt
CC(=Nc1ccccc1C)C1=C(O)CSC1=O	i	i	i	i	-5.4	i	i	i	i	i
COc1ccc(CCC(=O)Nc2ccc(Cn3ccnc3)cc2)cc1	i	i	nt	i	i	i	nt	nt	nt	nt
Cc1ccsc1C1NC(=O)c2c(sc3c2CCN(C)C3)N1 (centres undefined)	i	i	i	i	i	i	nt	nt	nt	nt
CC(C)(C)c1nnc(SCC(=O)c2ccccc2)n(N)c1=O	i	i	i	i	i	i	nt	nt	nt	nt
CCOc1ccc(NS(=O)(=O)c2ccc3c(c2)N(C(C)=O)CCS3)cc1	i	i	nt	i	i	i	nt	nt	nt	nt
COCCCNC(=S)N1CCN(c2nc(C)nc3sc4c(c23)CCCC4)CC1	i	i	nt	i	-6.57	i	i	i	i	i
SMILES	MrgX1 ag	RGS4 block	Cl transport mod	MrgX1 PAM	MrgX1 antag	RGS4 act	MrgX1 ant reconf	HEK293 Ca flux	HEK293 Ca counter	HEK293 Ca cntr2
Cc1cc(C)c(OCCCNC2CCCC2)c(Br)c1	i	i	nt	i	i	i	nt	nt	nt	nt
O=C(Nc1ccc2c(c1)OC1(CCCC1)O2)C1CC1	i	i	i	i	-5.9	i	i	i	i	i
O=C(CNC(=O)c1ccco1)N/N=C/c1ccc(C(=O)O)cc1	i	i	nt	i	i	i	nt	nt	nt	nt
COc1ccccc1OCC(=O)Nc1ccc(S(=O)(=O)NC(C)=O)cc1	i	i	i	i	-6.7	i	i	i	i	i
CCSc1nnc(NC(=O)CSc2nccn2-c2cc(C)cc(C)c2)s1	i	i	i	i	i	i	nt	nt	nt	nt
Cc1ccc(NC(=O)COC(=O)CCc2ccc(S(=O)(=O)N3CCOCC3)cc2)cc1F	i	i	i	i	i	i	nt	nt	nt	nt
Nc1nnnn1/N=C/C(Br)=C/c1ccccc1	i	i	i	i	-5.11	i	i	i	i	i
CCCCOCCCNc1ncnc2c1[nH]c1ccccc12	i	i	i	i	-14	i	26%	i	i	i
COc1cc(C)c(NC(=S)Nc2ccc(Cl)c(Cl)c2)cc1OC	i	i	i	i	-5.3	i	66%	i	i	i
CCOC(=O)C1CN(S(=O)(=O)c2ccc(C)cc2)c2cc(S(=O)(=O)CC)ccc2O1 (centres undefined)	i	i	i	i	-4.8	i	i	i	i	i
O=C(NC(=S)Nc1ccccc1N1CCN(C(=O)c2ccccc2)CC1)c1cccs1	i	i	i	i	i	i	nt	nt	nt	nt
Cc1cc(-c2nnc(CCC(=O)NCc3cc(F)cc(C(F)(F)F)c3)o2)no1	i	i	nt	i	i	i	nt	nt	nt	nt
O=S(=O)(NCc1ccccc1)c1ccc2ccccc2c1	i	i	nt	i	i	i	nt	nt	nt	nt
COCCn1nnnc1CN1CCN(C(=O)c2ccco2)CC1	i	i	nt	i	-6.28	i	i	i	i	i
O=C(CCCc1ccccc1)NC12CC3CC(CC(C3)C1)C2	i	i	nt	i	i	i	nt	nt	nt	nt
CC(C)(Cc1cc(CC(C)(C)C(=O)O)cc(C(C)(C)C)c1)C(=O)O	i	i	nt	i	-7.5	i	i	i	i	i
COCc1cc(C)nc(N/N=C/c2ccc(-c3ccc(Cl)cc3[N+](=O)[O-])o2)c1C#N	nt	i	i	nt	nt	i	nt	nt	nt	nt
Cc1ccc(C)c(CN2C(=O)C3CCCN3c3ccc(C#N)cc32)c1 (centres undefined)	i	i	i	i	-5.61	i	i	i	i	i
